Measured values published in ChEMBL document CHEMBL1221292, “Design, synthesis, and evaluation of quinazoline T cell proliferation inhibitors” (Bioorg Med Chem, 2010).
Active and inactive are the calls of the source. No cut-off for these calls is given here.

Assays:
Assay type in all cases: functional, cell-based
Jurkat = assay: Antiproliferative activity against human Jurkat cells after 72 hrs by BrdU incorporation assay
Method in brief: (§1)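 Cells grown in RPMI at 37 °C, 5% CO2, then serum-starved 12 h. PBMC stimulated with ConA 10 µg/mL; Jurkat need no stimulation. 1 × 10^5 cells cultured 3 days with or without inhibitor, duplicate wells. Labelled with 10 µM BrdU, DNA denatured, anti-BrdU-POD added, colorimetric TMB read-out; IC50 derived.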

PBMC = assay: Antiproliferative activity against ConA-stimulated human PBMC after 72 hrs by BrdU incorporation assay; method in brief: as §1
Splenocyte = assay: Inhibition of irradiated BALB/c mouse splenocyte-stimulated IL2 secretion in 2C mouse splenocyte after 72 hrs by mixed lymphocyte reaction
Method in brief: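 MLR: splenocytes from 2c mice stimulated by irradiated BALB/c splenocytes in the presence of compound at the specified concentrations, 96-well cultures up to 72 h. Supernatants collected at 24, 48 and 72 h; IL-2 measured by ELISA at 450 nm.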

Row | SMILES | IC50 (Jurkat) [nM] | IC50 (PBMC) [nM] | inhibition (Splenocyte)
1 | Cc1ccc(Nc2nc(-c3cc(O)c(O)c(O)c3)nc3ccccc23)c(C)c1 | 3700 | 730 | 
2 | Oc1cc(-c2nc(Nc3ccc4nc[nH]c4c3)c3ccccc3n2)cc(O)c1O | 2570 | 4340 | 
3 | COc1cc(-c2nc(Nc3ccc(C)cc3C)c3ccccc3n2)cc(OC)c1OC | 2600 | 750 | 
4 | Nc1ccc(CNc2nc(-c3cc(O)c(O)c(O)c3)nc3ccccc23)cc1 | 670 | 570 | 
5 | COc1cc(-c2nc(Nc3ccc4c(c3)OCO4)c3ccccc3n2)cc(OC)c1OC | 600 | 380 | 
6 | Cc1ccc(Nc2nc(-c3cc(O)c(O)c(O)c3)nc3ccccc23)cc1 | 850 | 850 | Active
7 | COc1cc(-c2nc(NCc3ccc(F)c(F)c3)c3ccccc3n2)cc(OC)c1OC | 730 | 200 | 
8 | Oc1ccc(Nc2nc(-c3cc(O)c(O)c(O)c3)nc3ccccc23)cc1 | 1120 | 970 | 
9 | COc1cc(-c2nc(Nc3ccccc3)c3ccccc3n2)cc(OC)c1OC | 380 | 280 | 
10 | Oc1cc(-c2nc(NCc3ccccc3)c3ccccc3n2)cc(O)c1O | 950 | 7000 | 
11 | CCCCCCCCOc1ccc(Nc2nc(-c3cc(OC)c(OC)c(OC)c3)nc3ccccc23)cc1 | 850 | 2400 | 
12 | COc1cc(-c2nc(NCc3ccc(Cl)c(Cl)c3)c3ccccc3n2)cc(OC)c1OC | 730 | 300 | 
13 | Oc1cc(-c2nc(Nc3ccc4c(c3)OCO4)c3ccccc3n2)cc(O)c1O | 800 | 5500 | 
14 | CCCCCCCCOc1ccc(Nc2nc(-c3cc(O)c(O)c(O)c3)nc3ccccc23)cc1 | 4250 | 4530 | 
15 | COc1ccc(Nc2nc(-c3cc(O)c(O)c(O)c3)nc3ccccc23)cc1 | 550 | 500 | 
16 | Oc1cc(-c2nc(Nc3ccc4cn[nH]c4c3)c3ccccc3n2)cc(O)c1O | 690 | 500 | 
17 | COc1ccc(CNc2nc(-c3cc(OC)c(OC)c(OC)c3)nc3ccccc23)cc1 | 1100 | 500 | 
